Here are results for ten molecules from ChEMBL document CHEMBL1221395, “Synthesis, anticancer activity and mitochondrial mediated apoptosis inducing ability of 2,5-diaryloxadiazole-pyrrolobenzodiazepine conjugates” (Bioorg Med Chem, 2010).

Molecules are shown by their SMILES. Active and inactive are the calls of the source. The rule behind the calls is not given here. Some results are limits rather than exact numbers.

Data set [1] concerns COLO 205. Description: Cytotoxicity against human COLO205 cells after 24 hrs by SRB assay. Particulars: COLO 205, 24 h.
Data set [2] has as its system MCF7. Description: Cytotoxicity against human MCF7 cells by sulforhodamine B assay. (The SRB assay estimates cell density from bound dye.)
Data set [3] concerns Calf thymus DNA. In words: Binding affinity to calf thymus DNA assessed as change in melting temperature after 18 hrs. In kind it is nucleic-acid assay. The conditions noted are these: Bos taurus. The method in brief: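 Thermal melting with duplex CT-DNA (100 µM in phosphate) and ligand (20 µM), added from methanol stock, [PBD]/[DNA] 1:5, in 10 mM sodium phosphate + 1 mM EDTA, pH 7.00; incubated at 37 °C for 18 h. A260 monitored while heating at 1 °C/min over 40–90 °C. Tm taken from d(A260)/dT maxima, corrected for methanol; ΔTm = Tm(DNA+ligand) − Tm(DNA alone); at least three determinations.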

The subject of data set [4] is PC-3. In words: Cytotoxicity against human PC3 cells after 24 hrs by WST-1 assay. In kind it is functional. Particulars: PC-3, 24 h. For orientation: Formazan colour is commonly taken as a measure of viable cells.
Data set [5] concerns ZR-75-1. In words: Cytotoxicity against human ZR-75-1 cells by SRB assay.
A short description of data set [6]: Lipophilicity, log P of the compound. It is filed as physicochemical. Particulars: octanol/water.
A short description of data set [7]: Cytotoxicity against human DWD cells by SRB assay.
In data set [8] the test system is HOP-62. In words: Cytotoxicity against human HOP62 cells after 24 hrs by WST-1 assay. Particulars: HOP-62, 24 h. In kind it is functional.
Data set [9] deals with SiHa. In words: Cytotoxicity against human SiHa cells after 24 hrs by SRB assay.
The subject of data set [10] is KB. In words: Cytotoxicity against human KB cells after 24 hrs by SRB assay.
Data set [11] deals with A2780. Description: Cytotoxicity against human A2780 cells by SRB assay.
For data set [12], the system named is A549. In words: Cytotoxicity against human A549 cells after 24 hrs by WST-1 assay. In kind it is functional. Particulars: A549, 24 h.
Data set [13] in a line: Cytotoxicity against human Gurav cells after 24 hrs by WST-1 assay. It is filed as functional.
Data set [14] relates to A-375. In words: Induction of apoptosis in human A375 cells assessed as increase in Bax protein level at 4 uM after 24 hrs by Western blotting. It is filed as functional, cell-based. An outline of the steps:
(§1)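 A375 cells treated at 4 µM for 24 h. Lysates cleared at 12,000 rpm for 10 min, and protein quantified by Bradford. 30 µg per lane run on 12% SDS-PAGE and transferred to PVDF. Blocked 2 h in TBST with 5% blocking powder. Primary antibody overnight at 4 °C, HRP secondary (1:2000) 1 h at room temperature. β-actin used as loading control; untreated cells as control.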
In general terms: Immunoblotting shows a protein as a band on a membrane.

The test system of data set [15] is A-375. Description: Cell cycle arrest in human A375 cells assessed as accumulation at Sub-G1 phase after 24 hrs by FACS flow cytometry. The arrangement: concentration or dose not given beside the values.
Data set [16] concerns A-375. Description: Induction of apoptosis in human A375 cells assessed as increase in cytochrome C protein level at 4 uM after 24 hrs by Western blotting. In kind it is functional, cell-based. An outline of the steps: as §1
For data set [17], the system named is A-375. In words: Induction of apoptosis in human A375 cells assessed as increase in Caspase 3 activation at 4 uM after 24 hrs by fluorimetry. It is filed as functional, cell-based. An outline of the steps: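 A375 cells exposed to 4 µM compound. Cell lysate incubated with DEVD-AFC substrate, with or without DEVD-CHO inhibitor, at 37 °C for 1 h in a fluorescent caspase-3 kit. Fluorescence read at excitation 400 nm, emission 505 nm.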

In data set [18] the test system is A-375. In words: Cell cycle arrest in human A375 cells assessed as accumulation at G2/M phase after 24 hrs by FACS flow cytometry. Details: concentration or dose not given beside the values.
For data set [19], the system named is A-375. In words: Induction of apoptosis in human A375 cells assessed as increase in PARP protein level at 4 uM after 24 hrs by Western blotting. In kind it is functional, cell-based. An outline of the steps: as §1
Data set [20] relates to A-375. Description: Cell cycle arrest in human A375 cells assessed as accumulation at S phase after 24 hrs by FACS flow cytometry. Details: concentration or dose not given beside the values.
Data set [21] has as its system A-375. In words: Cell cycle arrest in human A375 cells assessed as accumulation at G1 phase after 24 hrs by FACS flow cytometry. Details: concentration or dose not given beside the values.

The term GI50 denotes the concentration that inhibits growth by half. The ΔTm is the change in melting temperature against a reference sample. As a reminder, the logP is the decadic logarithm of the partition coefficient of the neutral form, usually between octanol and water. In the case of `COc1ccc(-c2nnc(-c3ccc(C(F)(F)F)cc3)o2)cc1OCCCCCOc1cc2c(cc1OC)C(=O)N1CCC[C@H]1C=N2`, the GI50 in [1] is 110 nM; in [2], below 100 nM; in data set [4] it was 130 nM; in data set [5], 110 nM; in data set [7], below 100 nM; in data set [8], 130 nM. For the same molecule, the GI50 was 120 nM in data set [9]; 110 nM in data set [10]; below 100 nM in [11]; below 100 nM in data set [12]; below 100 nM in data set [13]. In addition, the ΔTm in [3] was determined as 1.7 °C. This molecule displayed a logP in [6] of 5.84.
In the case of `COc1ccc(-c2nnc(-c3ccc(OC)c(OCCCOc4cc5c(cc4OC)C(=O)N4CCC[C@H]4C=N5)c3)o2)cc1OC`, the GI50 is below 100 nM in data set [1]; below 100 nM in data set [2]; below 100 nM in data set [4]; below 100 nM in data set [5]; below 100 nM in data set [7]; 130 nM in [8]. Moreover, the GI50 is 150 nM in data set [9]; 110 nM in data set [10]; 110 nM in data set [11]; below 100 nM in data set [12]; 110 nM in data set [13]. Moreover, the ΔTm in data set [3] worked out at 1.5 °C. In addition, in data set [6], the logP is 3.92.
Turning to `COc1ccc(-c2nnc(-c3ccc(F)cc3)o2)cc1OCCCCCOc1cc2c(cc1OC)C(=O)N1CCC[C@H]1C=N2`, the GI50 in [1] is below 100 nM; in [2], 120 nM; in [4], 160 nM; in data set [5] it was 150 nM; in [7], below 100 nM; in data set [8], 120 nM. For the same molecule, the 50% growth inhibitory concentration (GI50) in data set [9] was 120 nM; in data set [10], below 100 nM; in [11], below 100 nM; in data set [12], 140 nM; in data set [13] it was below 100 nM. The ΔTm in data set [3] amounted to 1.8 °C. The same molecule had a logP in [6] of 5.17.
With `COc1ccc(-c2nnc(-c3cc(OC)c(OC)c(OC)c3)o2)cc1OCCCOc1cc2c(cc1OC)C(=O)N1CCC[C@H]1C=N2`, the GI50 in data set [1] was below 100 nM; in data set [2] it was below 100 nM; in data set [4], 140 nM; in data set [5] it was 120 nM; in data set [7] it was below 100 nM; in [8] it was 170 nM. For the same molecule, the GI50 turned out to be 180 nM in data set [9]; 140 nM in data set [10]; 140 nM in data set [11]; 110 nM in data set [12]; 140 nM in data set [13]. In addition, in data set [3], the shift in melting temperature (ΔTm) was determined as 1.9 °C. Also, the logP in data set [6] is 3.76.
As to `COc1ccc(-c2nnc(-c3cc(OC)c(OC)c(OC)c3)o2)cc1OCCCCOc1cc2c(cc1OC)C(=O)N1CCC[C@H]1C=N2`, the GI50 in data set [1] was below 100 nM; in [2], 150 nM; in data set [4], 160 nM; in [5], 160 nM; in [7], 120 nM; in [8], 130 nM. The GI50 is 130 nM in data set [9]; below 100 nM in data set [10]; below 100 nM in data set [11]; below 100 nM in data set [12]; below 100 nM in [13]. In addition, the ΔTm in [3] was determined as 2.1 °C. The molecule further came in with a logP in [6] of 4.13.
For the molecule `COc1ccc(-c2nnc(-c3ccc(OC)c(OCCCCOc4cc5c(cc4OC)C(=O)N4CCC[C@H]4C=N5)c3)o2)cc1OC`, the GI50 was below 100 nM in data set [1]; below 100 nM in [2]; 130 nM in [4]; 120 nM in data set [5]; below 100 nM in data set [7]; 130 nM in data set [8]. Besides, the GI50 in data set [9] was 130 nM; in data set [10], 110 nM; in data set [11], below 100 nM; in data set [12], below 100 nM; in [13] it was below 100 nM. For the same molecule, the ΔTm in [3] was found to be 2.3 °C. This molecule also returned a logP in data set [6] of 4.28.
For `COc1ccc(-c2nnc(-c3cc(OC)c(OC)c(OC)c3)o2)cc1OCCCCCOc1cc2c(cc1OC)C(=O)N1CCC[C@H]1C=N2`, the outcome in data set [14], in [16], in [17] and in data set [19] was Active. Further, the GI50 was 120 nM in [1]; below 100 nM in data set [2]; 150 nM in data set [4]; 120 nM in data set [5]; below 100 nM in data set [7]; below 100 nM in data set [8]. In addition, the GI50 in data set [9] is below 100 nM; in data set [10], below 100 nM; in data set [11], below 100 nM; in [12] it was 140 nM; in data set [13], below 100 nM. For the same molecule, the Activity in data set [15] came out at 13.76%; in data set [18], 2.34%; in data set [20], 10.4%; in data set [21], 73.5%. In data set [3], the ΔTm was determined as 1.6 °C. This molecule also showed a logP in data set [6] of 4.53.
As to `COc1ccc(-c2nnc(-c3ccc(C(F)(F)F)cc3)o2)cc1OCCCCOc1cc2c(cc1OC)C(=O)N1CCC[C@H]1C=N2`, the GI50 is 160 nM in [1]; 140 nM in [2]; 160 nM in data set [4]; 120 nM in data set [5]; 150 nM in data set [7]; 160 nM in data set [8]. The GI50 in [9] is 170 nM; in data set [10], 150 nM; in [11], 140 nM; in data set [12], 110 nM; in [13], 140 nM. For the same molecule, in [3], the ΔTm came out at 2.1 °C. In data set [6], this molecule came in with a logP of 5.44.
Turning to `COc1ccc(-c2nnc(-c3ccc(F)cc3)o2)cc1OCCCOc1cc2c(cc1OC)C(=O)N1CCC[C@H]1C=N2`, the result in [14], in data set [16], in [17] and in data set [19] was Active. In addition, the GI50 is below 100 nM in data set [1]; below 100 nM in data set [2]; below 100 nM in [4]; below 100 nM in [5]; below 100 nM in [7]; 160 nM in data set [8]. Besides, the GI50 is 170 nM in data set [9]; 150 nM in data set [10]; 140 nM in [11]; 150 nM in [12]; 160 nM in [13]. The Activity is listed as 6.79% in data set [15], 5.06% in data set [18], 14.14% in data set [20] and 74% in data set [21]. For the same molecule, the ΔTm in [3] turned out to be 2 °C. In data set [6], this molecule came in with a logP of 4.39.
As to `COc1ccc(-c2nnc(-c3ccc(F)cc3)o2)cc1OCCCCOc1cc2c(cc1OC)C(=O)N1CCC[C@H]1C=N2`, the GI50 in data set [1] turned out to be 150 nM; in data set [2], 160 nM; in [4] it was 170 nM; in [5] it was 170 nM; in data set [7] it was 130 nM; in data set [8] it was 150 nM. Further, the GI50 was below 100 nM in data set [9]; below 100 nM in data set [10]; below 100 nM in data set [11]; 290 nM in data set [12]; 100 nM in data set [13]. For the same molecule, the ΔTm in data set [3] was 2.5 °C. Further, in data set [6], the logP amounted to 4.78.
